Data from ChEMBL document CHEMBL4414601 (J Med Chem, 2019).

System: Plasmodium falciparum
Assay: Antiplasmodial activity against […] of Plasmodium falciparum NF54 assessed as reduction in female gametocytes activation preincubated for 48 hrs followed by gametocytes activation and measured after 24 hrs by fluorescence based automated inverted microscopic analysis
Type: functional, organism-based
Procedure, shortened: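 NF54 gametocytes were activated by lowered temperature plus ookinete medium with xanthurenic acid and anti-Pfs25-Cy3 antibody (1/2000 final dilution). Cultures were then kept at 26 °C for 24 h in the dark. Activated females were counted by Cy3 anti-Pfs25 fluorescence, with events gated on size, roundness and fluorescence intensity.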

In the case of `Cc1cc(Nc2nccc(-c3sc(C4CCNCC4)nc3-c3ccc(F)cc3)n2)ccn1`, the EC50 is reported as 400 nM.
